The values that follow come from PubChem BioAssay AID651876 (Broad Institute, 2012).

The experiment has as its target Kelch-like ECH-associated protein 1 (Homo sapiens) (UniProt Q14145). As to the kind of experiment: competitive SPR blockade of Keap1/Nrf2 binding – biophysical, dry powder, orthogonal assay for Keap1-Nrf2 interaction inhibitor project, confirmation (AID 651876). The conditions noted are these: Keap1 Kelch binding to Nrf2 peptide, stronger effect = higher value. A digest of the protocol: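 Material: Keap1 Kelch domain, biochemical; amount: 40 nM Kelch domain; probe or stimulus: biotinylated 16mer Nrf2 peptide captured on streptavidin CM5 surface; compound: two single doses per compound, 5 µM and 50 µM; timing: Kelch–compound preincubation at room temperature, SPR injection at 25 °C; technique: Double-referenced SPR association slopes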

“And” between values parts separate entries of the source, which are not always exact repeats. Identical values can stand only once. The source made the active and inactive calls.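 The calls were made as follows: active = inhibition above 20% at 50 µM; inactive = the rest.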

Sequence of Kelch-like ECH-associated protein 1 (Homo sapiens) (Q14145 whole entry, looked up, the tested form may be a part): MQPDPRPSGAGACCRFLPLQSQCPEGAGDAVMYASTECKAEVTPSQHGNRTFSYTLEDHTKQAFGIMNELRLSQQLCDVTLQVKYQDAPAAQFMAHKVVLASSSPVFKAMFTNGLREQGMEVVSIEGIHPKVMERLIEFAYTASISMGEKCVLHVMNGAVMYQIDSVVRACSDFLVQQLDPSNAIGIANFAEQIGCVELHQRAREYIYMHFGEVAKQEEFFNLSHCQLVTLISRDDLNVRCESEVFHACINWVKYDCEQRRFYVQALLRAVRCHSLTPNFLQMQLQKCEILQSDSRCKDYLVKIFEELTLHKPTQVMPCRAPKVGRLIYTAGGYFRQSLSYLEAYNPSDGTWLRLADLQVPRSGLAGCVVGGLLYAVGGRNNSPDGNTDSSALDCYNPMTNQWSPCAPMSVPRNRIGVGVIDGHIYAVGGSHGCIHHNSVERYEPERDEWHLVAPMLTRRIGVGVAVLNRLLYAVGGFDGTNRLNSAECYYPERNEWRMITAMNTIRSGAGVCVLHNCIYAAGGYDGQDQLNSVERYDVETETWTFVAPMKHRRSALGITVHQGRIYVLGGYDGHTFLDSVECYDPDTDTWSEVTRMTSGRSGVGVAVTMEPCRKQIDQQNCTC

Consider `O=C(O)CCCC(=O)N1CCc2ccccc2C1CN1C(=O)c2ccccc2C1=O` (centres undefined), for which the inhibition runs as follows: (at 50 µM) 2.3% (inactive); (inhibition, at 5 µM) 6.4%.
For `O=C(O)C1CCCCC1C(=O)N1CCCCC1CN1C(=O)c2ccccc2C1=O` (centres undefined) the same measures were 13.5% (inactive) and 0.4%.
Take `COC(=O)C(C(=O)OC)c1cc(NS(=O)(=O)c2c(C)cc(C)cc2C)c2ccccc2c1O`: the inhibition (at 50 µM) is 93.1% and the inhibition (inhibition, at 5 µM) turned out to be 65.9%.
For `O=C(NC[C@@H]1c2ccccc2CCN1C(=O)[C@@H]1CCCC[C@@H]1C(=O)O)c1ccccc1CO` the same measures were 39.3% and 7.3%.
For the molecule `O=C(O)[C@H]1CCCC[C@H]1C(=O)N1CCc2ccccc2C1CCN1C(=O)c2ccccc2C1=O` (some centres undefined), the inhibition runs as follows: (at 50 µM) 8.8% (inactive) and 2.3% (inactive); (inhibition, at 5 µM) -2.2% and 0.5%.
With `CCOC(=O)C(C(=O)OCC)c1cc(CN2C(=O)c3ccccc3C2=O)c2ccccc2n1`, the inhibition is, setting by setting: (at 50 µM) 8.32% (inactive); (inhibition, at 5 µM) 11.9%.
Regarding `CC(=O)Nc1cc(NS(=O)(=O)c2c(C)cc(C)cc2C)c2ccccc2c1O`, the inhibition runs as follows: (at 50 µM) 13.9% (inactive); (inhibition, at 5 µM) 9.6%.
For `COC(=O)[C@H]1CCCC[C@H]1C(=O)N1CCc2ccccc2[C@H]1CN1C(=O)c2ccccc2C1=O`, the inhibition (at 50 µM) was 1.6% (inactive) and the inhibition (inhibition, at 5 µM) is -0.6%.
The corresponding values for `NC(=O)c1ccccc1C(=O)NC[C@@H]1c2ccccc2CCN1C(=O)[C@@H]1CCCC[C@@H]1C(=O)O` are 83% and 38.6%.
With `Cc1ccc(S(=O)(=O)Nc2cc(C(C(=O)OC(C)C)C(=O)C(F)(F)F)c(O)c3ccccc23)cc1` (centres undefined), the inhibition (at 50 µM) is 80.3% and the inhibition (inhibition, at 5 µM) was 30.2%.
`Cc1ccc(S(=O)(=O)NC[C@@H]2c3ccccc3CCN2C(=O)[C@@H]2CCCC[C@@H]2C(=O)O)c(C)c1`: the inhibition runs as follows: (at 50 µM) 17.1% (inactive); (inhibition, at 5 µM) 0.1%.
For `O=S(=O)(Nc1nc(NCC2CCCCC2)nc2ccccc12)c1ccccc1` the same measures were 7% (inactive) and -1.7%.

In general, inhibition refers to the relative decrease from the control value, in per cent.
